Source: PubChem BioAssay
Compounds with a hit are over-represented: about 1.9% of the library has one in this group of screens.
p-CIP stab down: lowers stability of the mouse p/CIP coactivator protein; Q05BA5; F442A p/CIP-EGFP cells, EGFP fluorescence, 16 h; decrease of EGFP signal, % at 10 µM; 290,000 tested, 0.01% active; AID 1984;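 active means EGFP signal decrease of at least 30% at 10 µM or well 3 SD below plate mean, unless failing retest; inactive means the rest, including hits failing retest or dose response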
Target sequence (Q05BA5 1-1403): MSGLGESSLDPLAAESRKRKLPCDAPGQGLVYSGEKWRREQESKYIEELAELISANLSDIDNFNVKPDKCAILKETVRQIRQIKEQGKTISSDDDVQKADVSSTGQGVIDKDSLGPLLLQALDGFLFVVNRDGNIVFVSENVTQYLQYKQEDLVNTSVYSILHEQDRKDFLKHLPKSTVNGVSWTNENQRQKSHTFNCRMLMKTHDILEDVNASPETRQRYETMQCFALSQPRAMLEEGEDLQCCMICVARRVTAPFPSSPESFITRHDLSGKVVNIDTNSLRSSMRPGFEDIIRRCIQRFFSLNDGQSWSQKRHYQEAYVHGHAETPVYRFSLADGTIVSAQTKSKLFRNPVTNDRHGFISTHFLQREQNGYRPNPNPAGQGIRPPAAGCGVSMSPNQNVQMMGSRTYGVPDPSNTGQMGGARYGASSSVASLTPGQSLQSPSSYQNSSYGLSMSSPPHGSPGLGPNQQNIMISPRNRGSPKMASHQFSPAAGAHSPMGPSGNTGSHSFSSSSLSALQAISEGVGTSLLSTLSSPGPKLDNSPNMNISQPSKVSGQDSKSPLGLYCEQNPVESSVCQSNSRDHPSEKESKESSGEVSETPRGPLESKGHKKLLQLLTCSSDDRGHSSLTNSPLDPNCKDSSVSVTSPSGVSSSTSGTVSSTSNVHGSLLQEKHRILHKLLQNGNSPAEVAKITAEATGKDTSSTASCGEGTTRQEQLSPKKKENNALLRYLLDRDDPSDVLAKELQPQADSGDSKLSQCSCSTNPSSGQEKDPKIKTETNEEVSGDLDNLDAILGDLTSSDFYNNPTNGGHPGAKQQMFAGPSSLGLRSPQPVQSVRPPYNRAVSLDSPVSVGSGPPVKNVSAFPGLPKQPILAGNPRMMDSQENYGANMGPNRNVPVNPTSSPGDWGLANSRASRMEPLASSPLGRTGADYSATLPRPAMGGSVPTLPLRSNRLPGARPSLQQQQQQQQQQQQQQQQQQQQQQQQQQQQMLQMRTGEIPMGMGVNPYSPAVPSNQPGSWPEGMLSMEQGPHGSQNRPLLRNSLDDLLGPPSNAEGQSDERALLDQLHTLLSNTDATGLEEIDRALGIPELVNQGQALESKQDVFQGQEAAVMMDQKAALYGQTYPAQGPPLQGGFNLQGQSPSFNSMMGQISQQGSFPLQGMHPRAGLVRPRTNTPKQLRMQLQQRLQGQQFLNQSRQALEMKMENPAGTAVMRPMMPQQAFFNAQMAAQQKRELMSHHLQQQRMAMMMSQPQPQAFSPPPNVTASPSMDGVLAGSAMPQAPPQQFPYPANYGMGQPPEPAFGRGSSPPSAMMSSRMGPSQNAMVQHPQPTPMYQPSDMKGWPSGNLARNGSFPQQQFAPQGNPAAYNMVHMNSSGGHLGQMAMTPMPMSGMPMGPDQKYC
DNA FID counter: counter-screen for HCV NS3 helicase inhibitors: DNA intercalator displacement. 290,000 tested, 0.17% active. DNA fluorescent intercalator displacement, fluorescence. inhibition, % at 7.9 µM; in the data active means inhibition above about 37%;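 further: 0% = vehicle and 100% = reference compound; higher means more ethidium bromide displaced from hairpin DNA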
GPR7 antag: human neuropeptides B/W receptor 1 antagonism. GPR7-expressing cells, fluorescence antagonist assay. inhibition, % at 4.4 µM. 290,000 tested, 1.1% active. AID 1861; in the data active means inhibition above about 16%, passing the limit was not always enough;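 further: cells stimulated with the agonist NPW; 0% = agonist with vehicle and 100% = vehicle without agonist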
HCV NS3 hel inh: HCV NS3 helicase inhibition; inhibition, % at 10.9 µM; 290,000 tested, 0.56% active; AID 1800; NS3 helicase DNA unwinding, Cy5 molecular beacon fluorescence;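 active means inhibition above the mean of all tested compounds plus 3 SD, set per campaign, cut at about 35% in these data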;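 further: 0% = DMSO wells and 100% = thioflavine S control wells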
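System: NS3 helicase fragment of HCV / Schedule: 1 h at 25 °C / Control set: DMSO alone as 0% and 110 µM thioflavine S as 100% / Reagent: Cy5/quencher beacon DNA duplex and ATP to start / Technique: Cy5 fluorescence / Replication: singlicate / Evaluation: % inhibition of end-to-start signal ratio versus controls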
HCV core dimer: blocks dimerization of HCV core protein | inhibition, % at 5 µM | 300,000 tested, 0.33% active | TR-FRET GST/Flag-core106 dimerization, 1536-well;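 active means inhibition above the mean of all tested compounds plus 3 SD, set per screening campaign, cut at about 45% in these data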
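System – GST-tagged and Flag-tagged HCV core protein residues 1-106 · Repeats – one well for each compound · Technique – TR-FRET 671 and 617 nm emission · Doses – one concentration, 5 µM, in 0.5% DMSO · Times – 4 h, 22.5 °C incubation · Also added – Eu donor and XL665 acceptor anti-tag antibodies · Measure – percent inhibition of core106 dimerization signal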
GPR7 antag conf: confirmation of human GPR7 antagonists | shares compounds with GPR7 antag | GPR7-expressing cells, calcium fluorescence antagonist mode | inhibition, % at 4.4 µM | 2,400 tested, 52% active | AID 1952; in the data active means inhibition above about 24%;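 further: stimulated with the GPR7 agonist NPW; 0% = agonist plus vehicle and 100% = vehicle alone without agonist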
MCHR1 antag: counter-screen for GPR7 antagonists: antagonists of human MCHR1. 2,400 tested, 62% active. MCHR1-expressing cells, fluorescence antagonist assay. shares compounds with GPR7 antag. inhibition, % at 4.4 µM; in the data active means inhibition above about 22%;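 further: 0% = vehicle with agonist and 100% = vehicle without agonist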
* = called active by the depositor; · = no result given.

SMILES	p-CIP stab down	DNA FID counter	GPR7 antag	HCV NS3 hel inh	HCV core dimer	GPR7 antag conf	MCHR1 antag
O=C(c1cnccn1)N(Cc1cccs1)C1(C(=O)NC2CCCC2)CCCCC1	-2.1	-34.6	26.3*	10.8	1.2	37.2*	21.2
COc1ccccc1OCCNC(=O)C1CC(=O)N(c2cccc(SC)c2)C1 (configuration not stated)	·	·	·	·	3.8	·	·
O=C(NN=C1CCCC1)c1ccccc1OCCOc1ccccc1	-2.7	-8.4	22.1*	-31.4	2.6	14.9	27.4*
COc1ccccc1C1(O)CCN(CC(=O)Nc2c(C)nn(C)c2C)CC1	-1.1	10.0	27.3*	10.3	5.8	-0.4	7.6
O=C(Nc1ccnn1C1CCN(Cc2ccc(CO)o2)CC1)c1ccccc1	14.6	3.1	29.3*	-5.0	9.2	-9.4	16.0
CCOC(=O)c1cc(-c2ccc(OC)cc2F)nc2c1c(C)nn2CCC#N	-15.3	-3.1	29.4*	6.5	-1.8	33.2*	22.7*
O=P1(c2ccccc2)C=Cn2c1cc1c2CCCC1 (configuration not stated)	·	-10.5	21.3*	1.2	2.3	7.0	10.3
N#Cc1nc(COc2ccc(Cl)cc2)oc1N1CCN(Cc2ccccc2)CC1	-7.3	-15.8	48.5*	-7.1	0.7	49.5*	47.0*
CCc1ccccc1N(CC(=O)NC(C)(C)CC)C(=O)CCC(=O)Nc1nccs1	5.0	-38.9	-8.6	-4.1	7.2	·	·
Clc1ccc(SCCCCN2CCNCC2)cc1	-10.9	15.1	9.8	-29.9	-6.3	·	·
CCOc1ccc(NC(=O)Cn2c(=O)n(CCCC(=O)NC3CCN(Cc4ccccc4)CC3)c(=O)c3ccccc32)cc1	5.2	5.3	-8.8	-35.7	0.4	·	·
Cc1ccc(NC(=O)CSCC(=O)N(C)CC(=O)Nc2cccc3ccccc23)cc1	·	·	·	·	-0.3	·	·
Cc1ccccc1-c1nnn(CC(=O)NCc2ccc3c(c2)OCO3)n1	-10.6	-2.8	-6.8	-2.7	-1.1	·	·
COC(=O)CN1C(c2ccccc2)=Nc2ccc(Cl)cc2C1c1ccccc1 (configuration not stated)	7.0	-7.6	27.9*	-10.1	2.9	4.2	22.8*
CC(C)NCc1nnc(-c2ccccc2Cl)o1	-4.9	-4.0	6.8	15.5	1.6	·	·
CC1CC(C)CN(CCCNC(=O)c2ccc3c(c2)N(Cc2ccccc2)C(=O)c2ccccc2S3=O)C1 (configuration not stated)	10.1	34.9	35.2*	-33.1	-11.9	22.5	1.3
Cc1ccc2c(c1)cc(C(=O)N[C@@H](Cc1ccccc1)C(=O)O)n2C	6.2	-33.1	-2.2	16.1	·	·	·
OCCNc1ncnc2c1cnn2Cc1ccccc1	1.2	-4.3	-8.6	-2.3	·	·	·
CC(C)(C)c1cc(C(=O)Nc2ccc(F)cc2)n(Cc2ccc(F)cc2)n1	-1.3	-14.6	22.7*	2.3	4.0	2.5	56.2*
CCC(C)(C)C1CCc2[nH]nc(C(=O)O)c2C1 (configuration not stated)	·	·	·	·	8.4	·	·
CC1CCN(c2ccc3nnc(CCC(=O)Nc4ccc(F)c(F)c4)n3n2)CC1	2.7	-41.4	28.2*	-6.3	2.0	37.4*	40.5*
O=C(/C=C/c1ccccc1Cl)c1ccc(O)cc1	-0.6	0.5	-6.5	-8.3	8.8	·	·
Cc1ccc(C)c(Cn2nnc(C(=O)Nc3ccc4c(c3)OCCO4)c2N)c1	·	·	·	·	-1.6	·	·
CCCCCC(=O)Nc1cc(S(=O)(=O)N2CCOCC2)ccc1N1CCCCC1	·	·	·	·	2.0	·	·
CCC(C)NC(=O)C(Sc1ccccc1)c1ccccc1 (configuration not stated)	-0.2	-4.1	-3.9	1.8	-7.3	·	·
SMILES	p-CIP stab down	DNA FID counter	GPR7 antag	HCV NS3 hel inh	HCV core dimer	GPR7 antag conf	MCHR1 antag
CSc1cccc(NC(=O)CCS(=O)(=O)c2cccc3nonc23)c1	4.1	-5.9	-4.4	-2.5	-5.2	·	·
NNC(=O)c1ccc(OCC2CC(c3ccc(Cl)cc3)=NO2)cc1 (configuration not stated)	-13.1	-14.9	-3.5	22.3	4.4	·	·
O=C1CC(c2ccco2)CC(O)=C1C=Nc1cc(Cl)ccc1Cl (configuration not stated)	-0.5	-11.4	-5.2	32.0	3.9	·	·
CCOc1ccc(NC(=O)c2c(NC(=O)CNCCN3CCOCC3)sc3c2CCC3)cc1	-6.2	2.7	9.3	-50.5	-5.3	·	·
CC1CCc2cc(F)ccc2N1C(=O)c1cccnc1 (configuration not stated)	1.0	-14.6	25.8*	1.4	-5.8	-4.8	1.1
CCCCn1c(N)c(N(Cc2ccccc2OC)C(=O)COc2ccccc2C#N)c(=O)[nH]c1=O	2.1	-13.8	27.3*	18.4	-1.8	1.8	2.9
CCCCCCCCCCOC(=O)Cn1c(COc2ccccc2C)[n+](C)c2ccccc21	-0.6	26.9	27.9*	-40.5	-9.3	83.4*	87.5*
CCCCCCCCCCOC(=O)Cn1c(COc2ccccc2)[n+](C)c2ccccc21	-23.3	27.4	71.3*	-81.3	-14.1	77.4*	93.6*
CC(Nc1nc(N2CCCCC2)nc2ccccc12)c1ccccc1 (configuration not stated)	-14.2	15.4	24.3*	-39.4	-1.8	30.3*	56.9*
CCCC(=O)N(CCN(Cc1ccccc1)C(=O)CCC)Cc1ccccc1	-6.0	-28.9	31.2*	-11.1	6.9	43.1*	30.6*
CCOc1ccc(-n2c(-c3ccccc3)c[n+]3c2CCCCC3)cc1	5.7	4.3	28.6*	4.2	-10.3	47.4*	44.8*
CC(C)c1ccc(NC2CCCN(C(=O)CCc3cn[nH]c3)C2)cc1 (configuration not stated)	-11.3	-26.6	-5.5	4.0	·	·	·
Cc1ccc(NC(=O)C2CCN(S(=O)(=O)c3ccc(N4CCCC4=O)cc3)CC2)cc1Cl	-16.8	-31.7	38.5*	-27.8	13.6	52.4*	61.3*
O/N=C(\c1ccccn1)C1CC1c1ccccc1 (configuration not stated)	-4.3	-3.5	-10.4	1.3	-1.6	·	·
COc1ccc(C(=O)OCCOc2cccc(Cl)c2)cc1S(=O)(=O)N1CCOCC1	2.0	-28.2	13.6	-21.4	4.8	·	·
COCCNc1cnn(-c2ccccc2)c(=O)c1Cl	-4.6	-7.0	24.1*	10.0	3.8	-4.4	-0.5
CNC[C@@H](CC1CCCCC1)NC[C@H](CC(C)C)NCCc1cccc(C(F)(F)F)c1	4.3	34.9	56.3*	-89.9	-3.4	72.5*	88.0*
